Seven molecules from ChEMBL document CHEMBL1148185, “New cyanocyclines from a cyanide-treated broth of Streptomyces lusitanus” (1993) can be followed below.

Assay type in all cases: functional
Experiment [1] deals with Escherichia coli. The experiment in a line: Antibacterial activity against Escherichia coli ATCC 10536 after 16 to 20 hrs. An outline of the steps:
(§1)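 Broth microdilution MIC. Bacteria grown in brain heart infusion (BHI) broth at 37° for 24 h, then subcultured into fresh BHI for 8 h. Cultures diluted in 0.9% NaCl to McFarland 0.5 (ca. 10^8 cfu/ml), then diluted 20-fold in BHI. Two-fold antibiotic dilution series; 50 μl drug plus 50 μl culture per well. Incubated at 37° for 16–20 h.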

The subject of experiment [2] is Proteus vulgaris. The experiment in a line: Antibacterial activity against Proteus vulgaris after 16 to 20 hrs. In a few lines: as §1
Experiment [3] relates to Klebsiella pneumoniae. The experiment in a line: Antibacterial activity against Klebsiella pneumoniae A-''AD'' after 16 to 20 hrs. In a few lines:
as §1

In experiment [4] the test system is Serratia marcescens. The experiment can be described thus: Antibacterial activity against Serratia marcescens ATCC 13880 after 16 to 20 hrs. An outline of the steps: as §1
Experiment [5] relates to Bacillus subtilis. The experiment in a line: Antibacterial activity against Bacillus subtilis ATCC 6633 after 16 to 20 hrs. An outline of the steps:
as §1

The subject of experiment [6] is Micrococcus luteus. The experiment can be described thus: Antibacterial activity against Micrococcus luteus ATCC 4698 after 16 to 20 hrs. An outline of the steps:
as §1

Experiment [7] relates to Enterococcus faecalis. The experiment can be described thus: Antibacterial activity against Streptococcus faecalis ATCC 29212 after 16 to 20 hrs. An outline of the steps:
as §1

Each structure is given as a SMILES string. In brackets after ≈: the same amount, converted by molar mass. Activity calls are given as the source filed them. The calls are words filed in the database; no cut-off is given here.

With `COc1c(C)c(OC)c2c(c1OC)[C@@H](CO)N1[C@H]3[C@@H]4[C@@H](C[C@H]([C@H]1C#N)N4C)[C@@H]1OCCN1[C@@H]23`, the result in experiment [1], in experiment [2], in experiment [3], in experiment [4], in experiment [5] and in experiment [6] was inactive. Moreover, in experiment [7], the result was inactive.
As for `COC1=C(C)C(=O)C2=C(C1=O)[C@@H](CO)N1[C@H]3[C@H]4N[C@H](C[C@H]4[C@@H]4OCCN4[C@@H]23)[C@H]1C#N` [CYANOCYCLINE B], the MIC (usually the lowest concentration found to suppress growth) in experiment [1] stood at 0.25 µg/mL (≈ 0.606 µM); in experiment [2], 1 µg/mL (≈ 2.42 µM); in experiment [3], 0.031 µg/mL (≈ 0.0752 µM); in experiment [4] it was 0.5 µg/mL (≈ 1.21 µM); in experiment [5], 0.016 µg/mL (≈ 0.0388 µM); in experiment [6], 0.063 µg/mL (≈ 0.153 µM). Moreover, inhibition of growth in experiment [7] (MIC) required 0.25 µg/mL (≈ 0.606 µM).
Regarding `COc1c(C)c(O)c2c(c1O)[C@@H](CO)N1[C@H]3[C@@H]4[C@@H](C[C@H]([C@H]1C#N)N4C)[C@@H]1OCCN1[C@@H]23`, the result in experiment [1], in experiment [2], in experiment [3], in experiment [4], in experiment [5] and in experiment [6] was Active. Further, the result in experiment [7] was Active.
On to `COC1=C(C)C(=O)C2=C(C1=O)[C@@H](CO)N1[C@H]3[C@H]4N[C@H](C[C@H]4[C@@H]4OCCN4[C@@H]23)[C@@H]1O`, for which the result in experiment [1], in experiment [2], in experiment [3], in experiment [4], in experiment [5] and in experiment [6] was Active. Moreover, the outcome in experiment [7] was Active.
For `COc1c(C)c(O)c2c(c1O)[C@@H](CO)N1[C@H]3[C@@H]4[C@@H](C[C@H]([C@H]1O)N4C)[C@@H]1OCCN1[C@@H]23`, the result in experiment [1], in experiment [2], in experiment [3], in experiment [4], in experiment [5] and in experiment [6] was Active. Also, the outcome in experiment [7] was Active.
Regarding `COC1=C(C)C(=O)C2=C(C1=O)[C@@H](CO)N1[C@H]3[C@H]4[C@@H](C[C@H]([C@H]1C#N)N4C)[C@@H]1OCCN1[C@@H]23` [CYANOCYCLINE A], the MIC was 0.125 µg/mL (≈ 0.293 µM) in experiment [1]; 0.25 µg/mL (≈ 0.586 µM) in experiment [2]; 0.125 µg/mL (≈ 0.293 µM) in experiment [3]; 0.5 µg/mL (≈ 1.17 µM) in experiment [4]; 0.031 µg/mL (≈ 0.0727 µM) in experiment [5]; 0.031 µg/mL (≈ 0.0727 µM) in experiment [6]. In addition, the MIC in experiment [7] came out at 0.25 µg/mL (≈ 0.586 µM).
Regarding `COC1=C(C)C(=O)C2=C(C1=O)[C@@H](CO)N1[C@H]3[C@@H]4[C@@H](C[C@H]([C@H]1C#N)N4C)[C@H](C#N)N(CCO)[C@@H]23` [CYANOCYCLINE D], the MIC is 0.5 µg/mL (≈ 1.1 µM) in experiment [1]; 0.5 µg/mL (≈ 1.1 µM) in experiment [2]; 0.125 µg/mL (≈ 0.276 µM) in experiment [3]; 0.25 µg/mL (≈ 0.551 µM) in experiment [4]; 0.061 µg/mL (≈ 0.135 µM) in experiment [5]; 0.125 µg/mL (≈ 0.276 µM) in experiment [6]. Also, it took 0.25 µg/mL (≈ 0.551 µM) to inhibit growth in experiment [7] (MIC).
